# Measured values: ChEMBL document CHEMBL2424622, “Development of amino-pyrimidine inhibitors of c-Jun N-terminal kinase (JNK): kinase profiling guided optimization of a 1,2,3-benzotriazole lead” (Bioorg Med Chem Lett, 2013)
# Key:
# [1] = biological target: Mitogen-activated protein kinase 9 (Homo sapiens, UniProt P45984)
# [2] = biological target: Leukocyte tyrosine kinase receptor (Homo sapiens) (UniProt P29376); test: Competitive binding affinity to LTK (unknown origin) at 10 uM in presence of ATP relative to control
# How it was run: (§1)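 In vitro ATP-site competition binding assay, part of profiling against a diverse panel of 128 kinases. Each compound was tested at a single concentration of 10 µM. Kinome selectivity was summarized as S15 selectivity scores.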
# [3] = biological target: BMP-2-inducible protein kinase (Homo sapiens) (UniProt Q9NSY1); test: Competitive binding affinity to BIKE (unknown origin) at 10 uM in presence of ATP relative to control
# [4] = biological target: Mast/stem cell growth factor receptor Kit (Homo sapiens) (UniProt P10721); test: Competitive binding affinity to KIT (unknown origin) at 10 uM in presence of ATP relative to control
# How it was run: as §1
# [5] = biological target: Tyrosine-protein kinase ABL1 (Homo sapiens) (UniProt P00519); test: Competitive binding affinity to ABL1 (unknown origin) at 10 uM in presence of ATP relative to control
# Chain of Tyrosine-protein kinase ABL1 (Homo sapiens) (P00519 whole entry): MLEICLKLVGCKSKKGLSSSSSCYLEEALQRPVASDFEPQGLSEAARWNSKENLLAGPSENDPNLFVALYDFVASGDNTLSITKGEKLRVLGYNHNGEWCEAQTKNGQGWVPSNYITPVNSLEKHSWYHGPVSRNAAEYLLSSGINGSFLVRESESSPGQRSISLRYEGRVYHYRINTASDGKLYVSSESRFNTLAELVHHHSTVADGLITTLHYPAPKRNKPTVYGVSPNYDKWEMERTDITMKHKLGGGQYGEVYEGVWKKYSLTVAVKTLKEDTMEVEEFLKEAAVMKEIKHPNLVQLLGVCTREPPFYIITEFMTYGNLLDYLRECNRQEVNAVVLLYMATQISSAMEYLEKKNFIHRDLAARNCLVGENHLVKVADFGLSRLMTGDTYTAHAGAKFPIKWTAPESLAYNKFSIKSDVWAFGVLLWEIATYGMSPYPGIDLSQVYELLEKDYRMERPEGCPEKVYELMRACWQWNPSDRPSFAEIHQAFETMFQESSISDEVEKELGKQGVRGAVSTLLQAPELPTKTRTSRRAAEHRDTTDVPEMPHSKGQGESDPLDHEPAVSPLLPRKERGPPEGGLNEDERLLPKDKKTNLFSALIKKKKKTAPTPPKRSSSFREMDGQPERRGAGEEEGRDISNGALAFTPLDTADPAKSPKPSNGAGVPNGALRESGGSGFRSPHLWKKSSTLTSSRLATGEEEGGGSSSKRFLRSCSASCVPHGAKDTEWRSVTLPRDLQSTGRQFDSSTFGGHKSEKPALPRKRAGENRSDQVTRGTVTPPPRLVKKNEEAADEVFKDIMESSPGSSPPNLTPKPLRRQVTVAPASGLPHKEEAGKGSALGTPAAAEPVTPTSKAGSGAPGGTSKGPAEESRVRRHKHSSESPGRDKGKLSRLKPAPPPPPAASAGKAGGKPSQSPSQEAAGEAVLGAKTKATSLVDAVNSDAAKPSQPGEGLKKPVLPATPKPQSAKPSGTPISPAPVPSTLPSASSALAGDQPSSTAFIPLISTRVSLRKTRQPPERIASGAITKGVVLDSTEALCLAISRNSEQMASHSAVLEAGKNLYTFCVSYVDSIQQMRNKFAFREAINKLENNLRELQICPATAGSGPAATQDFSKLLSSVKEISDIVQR
# [6] = biological target: Tyrosine-protein kinase Fes/Fps (Homo sapiens) (UniProt P07332); test: Competitive binding affinity to FES (unknown origin) at 10 uM in presence of ATP relative to control
# How it was run: as §1
# [7] = biological target: Serine/threonine-protein kinase PAK 1 (Homo sapiens) (UniProt Q13153); test: Competitive binding affinity to PAK1 (unknown origin) at 10 uM in presence of ATP relative to control
# How it was run: (§2)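 In vitro ATP-site competition binding assay across a diverse panel of 128 kinases, with compound tested at a single concentration. Kinase selectivity scores (S15) were calculated from the panel profiles.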
# [8] = biological target: Serine/threonine-protein kinase PAK 5 (Homo sapiens) (UniProt Q9P286); test: Competitive binding affinity to PAK7/PAK5 (unknown origin) at 10 uM in presence of ATP relative to control
# Chain of Serine/threonine-protein kinase PAK 5 (Homo sapiens) (Q9P286 whole entry, looked up): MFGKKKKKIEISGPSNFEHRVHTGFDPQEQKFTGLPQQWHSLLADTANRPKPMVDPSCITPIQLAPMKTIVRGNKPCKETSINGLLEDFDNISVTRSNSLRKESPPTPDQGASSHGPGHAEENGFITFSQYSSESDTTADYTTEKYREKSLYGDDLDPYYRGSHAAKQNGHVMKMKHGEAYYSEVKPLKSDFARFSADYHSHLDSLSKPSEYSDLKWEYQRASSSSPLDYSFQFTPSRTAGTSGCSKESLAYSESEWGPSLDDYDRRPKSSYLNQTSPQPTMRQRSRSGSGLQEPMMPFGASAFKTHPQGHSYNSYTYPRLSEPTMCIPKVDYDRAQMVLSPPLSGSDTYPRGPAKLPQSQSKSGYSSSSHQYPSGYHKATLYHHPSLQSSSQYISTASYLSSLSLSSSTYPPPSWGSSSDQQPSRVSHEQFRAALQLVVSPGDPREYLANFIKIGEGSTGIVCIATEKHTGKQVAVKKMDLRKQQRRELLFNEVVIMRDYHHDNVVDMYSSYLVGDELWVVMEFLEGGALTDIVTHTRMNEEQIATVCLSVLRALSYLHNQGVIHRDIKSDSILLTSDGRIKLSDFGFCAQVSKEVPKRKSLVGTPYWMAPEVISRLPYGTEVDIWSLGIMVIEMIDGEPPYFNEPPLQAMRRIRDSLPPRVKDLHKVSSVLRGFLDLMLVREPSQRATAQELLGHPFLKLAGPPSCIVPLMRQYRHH
# How it was run: as §2
# [9] = biological target: Calcium/calmodulin-dependent protein kinase type II subunit gamma (Homo sapiens) (UniProt Q13555); test: Competitive binding affinity to CAMK2G (unknown origin) at 10 uM in presence of ATP relative to control
# [10] = biological target: Tyrosine-protein kinase JAK1 (Homo sapiens) (UniProt P23458); test: Competitive binding affinity to JAK1 kinase domain 1 (unknown origin) at 10 uM in presence of ATP relative to control
# How it was run: as §1
# [11] = biological target: Serine/threonine-protein kinase PAK 3 (Homo sapiens) (UniProt O75914); test: Competitive binding affinity to PAK3 (unknown origin) at 10 uM in presence of ATP relative to control
# How it was run: as §2
# [12] = biological target: Death-associated protein kinase 3 (Homo sapiens, UniProt O43293); test: Competitive binding affinity to DAPK3 (unknown origin) at 10 uM in presence of ATP relative to control
# How it was run: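 In vitro ATP-site competition binding assay across a diverse panel of 128 kinases, with each compound tested at a single concentration. Kinase binding is expressed relative to control.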
# [13] = biological target: Calcium/calmodulin-dependent protein kinase kinase 2 (Homo sapiens) (UniProt Q96RR4); test: Competitive binding affinity to CAMKK2 (unknown origin) at 10 uM in presence of ATP relative to control
# [14] = biological target: Serine/threonine-protein kinase PAK 4 (Homo sapiens) (UniProt O96013); test: Competitive binding affinity to PAK4 (unknown origin) at 10 uM in presence of ATP relative to control
# How it was run: as §2
# [15] = biological target: MAP kinase-interacting serine/threonine-protein kinase 2 (Homo sapiens) (UniProt Q9HBH9); test: Competitive binding affinity to MKNK2 (unknown origin) at 10 uM in presence of ATP relative to control
# How it was run: as §2
# [16] = biological target: Tyrosine-protein kinase Lck (Homo sapiens) (UniProt P06239); test: Competitive binding affinity to LCK (unknown origin) at 10 uM in presence of ATP relative to control
# Chain of Tyrosine-protein kinase Lck (Homo sapiens) (P06239 2-509 limits assumed): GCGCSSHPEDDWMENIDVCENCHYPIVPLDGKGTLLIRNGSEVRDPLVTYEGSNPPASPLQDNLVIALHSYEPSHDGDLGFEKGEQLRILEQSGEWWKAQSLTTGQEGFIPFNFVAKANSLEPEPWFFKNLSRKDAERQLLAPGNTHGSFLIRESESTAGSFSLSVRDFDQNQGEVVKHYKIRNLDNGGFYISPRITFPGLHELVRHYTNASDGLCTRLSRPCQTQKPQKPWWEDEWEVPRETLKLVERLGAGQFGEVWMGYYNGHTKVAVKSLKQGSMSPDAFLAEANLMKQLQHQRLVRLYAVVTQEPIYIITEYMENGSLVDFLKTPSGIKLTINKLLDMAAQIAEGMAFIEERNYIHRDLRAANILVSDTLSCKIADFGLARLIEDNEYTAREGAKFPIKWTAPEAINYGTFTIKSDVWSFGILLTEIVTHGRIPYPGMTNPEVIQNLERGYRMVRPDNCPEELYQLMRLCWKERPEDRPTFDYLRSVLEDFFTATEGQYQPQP
# How it was run: as §1
# [17] = biological target: Myosin light chain kinase 2, skeletal/cardiac muscle (Homo sapiens) (UniProt Q9H1R3); test: Competitive binding affinity to MYLK2 (unknown origin) at 10 uM in presence of ATP relative to control
# How it was run: as §2
# [18] = biological target: Vascular endothelial growth factor receptor 3 (Homo sapiens) (UniProt P35916); test: Competitive binding affinity to FLT4 (unknown origin) at 10 uM in presence of ATP relative to control
# How it was run: as §1
# [19] = biological target: Focal adhesion kinase 1 (Homo sapiens) (UniProt Q05397); test: Competitive binding affinity to PTK2 (unknown origin) at 10 uM in presence of ATP relative to control
# How it was run: as §2
# [20] = biological target: Tyrosine-protein kinase ABL2 (Homo sapiens) (UniProt P42684); test: Competitive binding affinity to ABL2 (unknown origin) at 10 uM in presence of ATP relative to control
# Chain of Tyrosine-protein kinase ABL2 (Homo sapiens) (P42684 whole entry): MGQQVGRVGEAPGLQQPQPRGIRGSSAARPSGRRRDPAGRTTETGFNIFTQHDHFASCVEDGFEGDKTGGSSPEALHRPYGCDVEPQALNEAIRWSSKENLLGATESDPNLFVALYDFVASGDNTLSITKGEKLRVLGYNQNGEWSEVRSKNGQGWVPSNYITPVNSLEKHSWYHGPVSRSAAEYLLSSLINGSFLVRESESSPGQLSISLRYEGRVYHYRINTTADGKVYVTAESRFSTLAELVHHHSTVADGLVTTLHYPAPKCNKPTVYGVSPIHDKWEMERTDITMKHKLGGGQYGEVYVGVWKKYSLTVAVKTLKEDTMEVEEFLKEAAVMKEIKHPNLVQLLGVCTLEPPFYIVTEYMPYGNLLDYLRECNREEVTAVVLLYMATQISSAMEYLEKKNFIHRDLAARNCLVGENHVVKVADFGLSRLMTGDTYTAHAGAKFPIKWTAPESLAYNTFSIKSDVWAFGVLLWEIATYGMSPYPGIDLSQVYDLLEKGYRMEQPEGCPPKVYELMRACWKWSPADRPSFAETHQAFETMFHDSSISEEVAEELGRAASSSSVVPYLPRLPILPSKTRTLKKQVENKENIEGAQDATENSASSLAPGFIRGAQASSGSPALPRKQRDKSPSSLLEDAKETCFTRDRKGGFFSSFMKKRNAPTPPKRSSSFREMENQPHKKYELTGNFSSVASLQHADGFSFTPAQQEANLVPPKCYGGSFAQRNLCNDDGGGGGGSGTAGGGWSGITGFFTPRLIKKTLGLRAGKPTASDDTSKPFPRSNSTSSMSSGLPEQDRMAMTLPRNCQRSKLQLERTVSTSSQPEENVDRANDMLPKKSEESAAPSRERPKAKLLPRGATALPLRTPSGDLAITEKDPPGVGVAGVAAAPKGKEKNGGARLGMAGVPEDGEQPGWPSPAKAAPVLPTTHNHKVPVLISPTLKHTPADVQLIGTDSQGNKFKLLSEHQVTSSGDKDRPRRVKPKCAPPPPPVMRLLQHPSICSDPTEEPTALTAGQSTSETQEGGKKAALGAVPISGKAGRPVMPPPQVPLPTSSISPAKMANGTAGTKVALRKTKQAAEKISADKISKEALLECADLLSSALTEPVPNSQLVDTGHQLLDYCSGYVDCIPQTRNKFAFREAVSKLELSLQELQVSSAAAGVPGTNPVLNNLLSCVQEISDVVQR
# [21] = biological target: cAMP-dependent protein kinase catalytic subunit alpha (Homo sapiens) (UniProt P17612); test: Competitive binding affinity to PKAC-alpha (unknown origin) at 10 uM in presence of ATP relative to control
# How it was run: as §2
# [22] = biological target: Platelet-derived growth factor receptor alpha (Homo sapiens) (UniProt P16234); test: Competitive binding affinity to PDGFRA (unknown origin) at 10 uM in presence of ATP relative to control
# How it was run: as §2
# [23] = biological target: Tyrosine-protein kinase BTK (Homo sapiens) (UniProt Q06187); test: Competitive binding affinity to BTK (unknown origin) at 10 uM in presence of ATP relative to control
# [24] = biological target: Angiopoietin-1 receptor (Homo sapiens) (UniProt Q02763); test: Competitive binding affinity to TIE2 (unknown origin) at 10 uM in presence of ATP relative to control
# How it was run: as §2
# [25] = biological target: Mitogen-activated protein kinase 8 (Homo sapiens, UniProt P45983)
# [26] = biological target: Serine/threonine-protein kinase MARK2 (Homo sapiens) (UniProt Q7KZI7); test: Competitive binding affinity to MARK2 (unknown origin) at 10 uM in presence of ATP relative to control
# How it was run: as §2
# [27] = biological target: Receptor tyrosine-protein kinase erbB-4 (Homo sapiens) (UniProt Q15303); test: Competitive binding affinity to ERBB4 (unknown origin) at 10 uM in presence of ATP relative to control
# How it was run: as §1
# [28] = biological target: Calcium/calmodulin-dependent protein kinase type 1 (Homo sapiens, UniProt Q14012); test: Competitive binding affinity to CAMK1 (unknown origin) at 10 uM in presence of ATP relative to control
# [29] = biological target: Casein kinase I isoform gamma-1 (Homo sapiens) (UniProt Q9HCP0); test: Competitive binding affinity to CSNK1G1 (unknown origin) at 10 uM in presence of ATP relative to control
# [30] = biological target: Ephrin type-A receptor 2 (Homo sapiens) (UniProt P29317); test: Competitive binding affinity to EPHA2 (unknown origin) at 10 uM in presence of ATP relative to control
# Chain of Ephrin type-A receptor 2 (Homo sapiens) (P29317 whole entry): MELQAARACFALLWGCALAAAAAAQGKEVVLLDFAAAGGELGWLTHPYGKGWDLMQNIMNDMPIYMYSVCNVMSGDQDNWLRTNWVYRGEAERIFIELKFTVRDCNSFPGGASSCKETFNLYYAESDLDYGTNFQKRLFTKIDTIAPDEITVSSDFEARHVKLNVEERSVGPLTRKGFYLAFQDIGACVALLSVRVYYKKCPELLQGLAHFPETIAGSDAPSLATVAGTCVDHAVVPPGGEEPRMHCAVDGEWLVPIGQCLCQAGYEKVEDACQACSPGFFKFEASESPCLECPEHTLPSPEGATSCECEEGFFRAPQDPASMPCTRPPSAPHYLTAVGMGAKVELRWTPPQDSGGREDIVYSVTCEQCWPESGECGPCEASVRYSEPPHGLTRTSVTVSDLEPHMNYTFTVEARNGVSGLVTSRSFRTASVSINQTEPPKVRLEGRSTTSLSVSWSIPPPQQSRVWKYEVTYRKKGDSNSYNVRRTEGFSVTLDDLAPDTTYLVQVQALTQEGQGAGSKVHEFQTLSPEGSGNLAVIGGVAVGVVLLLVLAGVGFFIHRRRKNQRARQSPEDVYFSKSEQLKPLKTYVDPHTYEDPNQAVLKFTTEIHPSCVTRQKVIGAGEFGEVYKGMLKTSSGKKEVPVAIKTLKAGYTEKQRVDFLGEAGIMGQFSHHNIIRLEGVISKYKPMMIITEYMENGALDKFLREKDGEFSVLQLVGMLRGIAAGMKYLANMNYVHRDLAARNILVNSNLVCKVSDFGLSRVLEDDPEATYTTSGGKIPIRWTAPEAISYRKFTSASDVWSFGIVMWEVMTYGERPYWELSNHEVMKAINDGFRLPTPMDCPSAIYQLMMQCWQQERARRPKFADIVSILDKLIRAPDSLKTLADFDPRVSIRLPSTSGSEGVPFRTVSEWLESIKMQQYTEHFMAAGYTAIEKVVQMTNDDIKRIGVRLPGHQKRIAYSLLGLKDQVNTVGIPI
# How it was run: as §1
# [31] = biological target: Tyrosine-protein kinase Fgr (Homo sapiens) (UniProt P09769); test: Competitive binding affinity to FGR (unknown origin) at 10 uM in presence of ATP relative to control
# How it was run: as §1
# Chain of Mitogen-activated protein kinase 9 (P45984 whole entry): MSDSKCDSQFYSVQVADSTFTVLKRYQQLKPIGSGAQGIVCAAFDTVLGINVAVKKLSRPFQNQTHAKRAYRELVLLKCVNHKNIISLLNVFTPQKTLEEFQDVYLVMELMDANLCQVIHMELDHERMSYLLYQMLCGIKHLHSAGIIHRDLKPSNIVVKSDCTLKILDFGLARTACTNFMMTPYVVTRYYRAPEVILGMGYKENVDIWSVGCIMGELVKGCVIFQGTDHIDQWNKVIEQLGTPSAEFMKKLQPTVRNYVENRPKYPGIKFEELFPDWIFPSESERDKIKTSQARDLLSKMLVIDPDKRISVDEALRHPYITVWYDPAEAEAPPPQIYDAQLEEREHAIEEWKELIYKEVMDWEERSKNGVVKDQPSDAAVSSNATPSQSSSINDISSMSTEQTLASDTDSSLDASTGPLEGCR
SMILES,IC50 [1],inhibition [2],inhibition [3],inhibition [4],inhibition [5],inhibition [6],inhibition [7],inhibition [8],inhibition [9],inhibition [10],inhibition [11],inhibition [13],inhibition [14],inhibition [15],inhibition [16],inhibition [17],inhibition [18],IC50 [25],inhibition [28],inhibition [12],further results
O[C@H]1CC[C@H](Nc2nccc(-n3ccc4ccccc43)n2)CC1,360 nM,< 50%,< 50%,72%,< 50%,< 50%,< 50%,< 50%,67%,< 50%,< 50%,< 50%,< 50%,< 50%,< 50%,< 50%,< 50%,65 nM,73%,< 50%,inhibition [19]: < 50%; inhibition [20]: < 50%; inhibition [21]: < 50%; inhibition [22]: < 50%; inhibition [23]: < 50%; inhibition [24]: < 50%; inhibition [26]: < 50%; inhibition [27]: < 50%; inhibition [29]: < 50%; inhibition [30]: < 50%; inhibition [31]: < 50%
O=C([C@H]1CC[C@H](Nc2nccc(-n3nnc4ccccc43)n2)CC1)N1CCOCC1,180 nM,< 50%,87%,67%,92%,< 50%,< 50%,< 50%,< 50%,< 50%,< 50%,75%,< 50%,97%,70%,< 50%,< 50%,63 nM,< 50%,64%,inhibition [19]: < 50%; inhibition [20]: < 50%; inhibition [21]: < 50%; inhibition [22]: < 50%; inhibition [23]: < 50%; inhibition [24]: < 50%; inhibition [26]: < 50%; inhibition [27]: < 50%; inhibition [29]: 75%; inhibition [30]: < 50%; inhibition [31]: 82%
O[C@H]1CC[C@H](Nc2nccc(-n3ncc4ccccc43)n2)CC1,350 nM,< 50%,81%,91%,< 50%,< 50%,< 50%,< 50%,80%,88%,75%,65%,< 50%,75%,< 50%,< 50%,< 50%,55 nM,76%,< 50%,inhibition [19]: < 50%; inhibition [20]: < 50%; inhibition [21]: < 50%; inhibition [22]: 72%; inhibition [23]: < 50%; inhibition [24]: < 50%; inhibition [26]: < 50%; inhibition [27]: < 50%; inhibition [29]: < 50%; inhibition [30]: < 50%; inhibition [31]: < 50%

# Molecules with a lower IC50 [1], results first:
IC50 [1],inhibition [2],inhibition [3],inhibition [4],inhibition [5],inhibition [6],inhibition [7],inhibition [8],inhibition [9],inhibition [10],inhibition [11],inhibition [13],inhibition [14],inhibition [15],inhibition [16],inhibition [17],inhibition [18],IC50 [25],inhibition [28],SMILES,inhibition [12],further results
110 nM,< 50%,86%,86%,< 50%,< 50%,< 50%,< 50%,69%,< 50%,76%,72%,< 50%,86%,65%,< 50%,< 50%,29 nM,< 50%,O[C@H]1CC[C@H](Nc2nccc(-n3nnc4ccccc43)n2)CC1,93%,inhibition [19]: < 50%; inhibition [20]: < 50%; inhibition [21]: < 50%; inhibition [22]: < 50%; inhibition [23]: < 50%; inhibition [24]: < 50%; inhibition [26]: < 50%; inhibition [27]: < 50%; inhibition [29]: 97%; inhibition [30]: < 50%; inhibition [31]: 75%
66 nM,,,,,,,,,,,,,,,,,16 nM,> 85%,CS(=O)(=O)CCCOc1cccc2c1ccn2-c1ccnc(N[C@H]2CC[C@H](C(=O)N3CCC(O)CC3)CC2)n1,> 85%,
